Compound activity from PubChem.
A selection: hits, their analogues and other compounds. The true share with any hit is near 1.3%.
FN deposit inh – fibronectin deposition inhibition. AID 743247. inhibition, % at 12.6 µM. 0.086% of 350,000 active. AH1F fibroblasts, Alexa488-fibronectin deposition fluorescence, overnight;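 active means mean inhibition across replicates of 30% or more, regardless of how many single replicates reach that level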;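 further: positive control wells lacked labelled fibronectin entirely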
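Test system: AH1F fibroblast monolayer depositing Alexa488-labelled fibronectin into matrix. Input: 10000 cells per well. Technique: fluorescence, ex 485 nm, em 525 nm. Buffer or medium: DMEM plus 2% serum, read in PBS. Timing: 1 h cell adhesion before compound, then overnight fibronectin incubation. Compound: single dose, pinned. Read-out basis: inhibition from reduced deposited-fibronectin fluorescence.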
RAD52 anneal inh – RAD52 (human) annealing inhibition; 0.46% of 360,000 active; inhibition, % at 18.7 µM; P43351; recombinant RAD52 DNA annealing, FRET fluorescence;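 active means every replicate showing at least 50% inhibition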
Target sequence (P43351 whole entry, looked up): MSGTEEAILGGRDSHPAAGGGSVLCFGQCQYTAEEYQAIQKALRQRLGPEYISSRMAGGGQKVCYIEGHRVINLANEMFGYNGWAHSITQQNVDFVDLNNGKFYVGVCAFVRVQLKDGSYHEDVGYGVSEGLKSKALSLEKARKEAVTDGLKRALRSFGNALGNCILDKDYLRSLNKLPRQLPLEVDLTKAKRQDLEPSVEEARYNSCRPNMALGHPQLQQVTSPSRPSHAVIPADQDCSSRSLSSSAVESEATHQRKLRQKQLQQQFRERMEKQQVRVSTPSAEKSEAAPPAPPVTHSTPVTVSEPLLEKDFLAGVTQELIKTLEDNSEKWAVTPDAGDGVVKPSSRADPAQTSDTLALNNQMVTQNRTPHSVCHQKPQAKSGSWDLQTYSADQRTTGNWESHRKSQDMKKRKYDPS
RAD54 branch – RAD54 (human) branch migration inhibition; 0.14% of 360,000 active; Q92698; RAD54 Holliday junction branch migration, FAM/BHQ fluorescence; inhibition, % at 10.4 µM; AID 602329;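 active means mean normalized replicate activity at least 40 and at least half of replicates scoring 40 or more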;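 further: 0% = median of neutral control wells and 100% = median of positive control wells; inhibitors cause a drop in the FAM fluorescence signal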
PAX8 inh HTS – inhibitors of PAX8 transcriptional activity in RMG-I cells; inhibition, % at 12.6 µM; RMG-I TPO-luciferase reporter, SteadyGlo, 24 h; 1.2% of 360,000 active;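 active means mean replicate inhibition at least 60% with every replicate also reaching 60%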;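 further: luciferase light reporting Pax8 driven TPO promoter activity; plate controls were median of neutral control wells for no effect and mitoxantrone controls for full effect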
* hit, by the source's call; x = not tested or not shown; ! = not active in a repeat.

SMILES	FN deposit inh	RAD52 anneal inh	RAD54 branch	PAX8 inh HTS
C[n+]1cc2c3c(ccc2c2ccc4cc5c(cc4c21)OCO5)OCO3	52.2*	-12.4	x	108.5*
Cc1ccc(C)c(NC(=S)NC(=O)c2cncc(Br)c2)c1	2.1	-6.2	1.8	8.0
CCOc1nc(N=C(N)N)nc2c(C)cccc12	x	x	59.8*	x
CN(C)CC(=O)N1[C@@H]2c3ccc(-c4ccccc4)c(=O)n3C[C@H]1[C@H](CO)[C@H]2C(=O)N1CCCCC1	x	1.3	10.4	4.4
CN(C)CC#Cc1ccc([C@H]2[C@H]3CN(CC4CC4)CCCCN3[C@H]2CO)cc1	x	43.9	-6.4	6.9
C[C@H](O)C#Cc1ccc2c(c1)O[C@@H](CN(C)C)[C@H](C)CN([C@H](C)CO)S2(=O)=O	48.1*	-1.0	5.3	4.6
Cc1noc(C)c1S(=O)(=O)N(C)C[C@@H]1Oc2ccc(NC(=O)Nc3ccc4c(c3)OCO4)cc2CC(=O)N([C@@H](C)CO)C[C@@H]1C	x	-4.8	1.8	-2.1
O=C(Nc1ccc2c(c1)OCO2)N1C[C@@H]2N[C@H](C1)C2c1ccc(C=Cc2ccccc2)cc1 (some centres undefined)	-3.9	79.2*	x	-18.8
C[C@@H]1CCCCO[C@@H](CN(C)Cc2ccc(C(F)(F)F)cc2)[C@@H](C)CN([C@H](C)CO)C(=O)c2cc(NC(=O)c3ccccc3)ccc2O1	x	-14.0	4.3	13.6
COc1ccccc1N1CCN(CC(=O)c2ccc(F)cc2)CC1	-11.7	-10.4	2.1	8.6
CCC(=O)OCCNc1cc(Sc2nccn2C)c2nonc2c1[N+](=O)[O-]	2.5	x	x	104.4*
COc1ccc(NS(=O)(=O)c2ccc(N3CCCC3)c(NC(=S)Nc3ccc(SC(F)F)cc3)c2)cc1	-4.6	-22.3	0.7	101.4*
O=C(C[C@H]1CC[C@H]2[C@@H](COC[C@@H](O)CN2S(=O)(=O)c2ccccc2)O1)NCc1ccc(-c2ccccc2)cc1	-8.3	36.4	-5.3	11.3
Cc1ccc(-c2ccc(C3[C@H]4CNC[C@@H]3N4C(=O)Nc3ccccc3Cl)cc2)cc1 (some centres undefined)	0.7	52.9*!	x	-45.4
COc1ccccc1C#Cc1ccc([C@H]2[C@H](C#N)N(C(=O)C3CCC3)[C@H]2CO)cc1	-3.7	-5.5	-25.8	106.3*
CCOC(=O)CSC1=C(C#N)C(c2ccc(C)o2)CC(=O)N1 (centres undefined)	-2.2	-16.6	-2.3	64.7*
COc1ccccc1CNC(=O)C1=CCN(S(=O)(=O)c2ccc(C)cc2)CC1	-1.2	-49.3	x	6.5
C[C@@H]1CCCCO[C@H](CN(C)Cc2ccc3c(c2)OCO3)[C@H](C)CN([C@@H](C)CO)C(=O)c2cc(NC(=O)Nc3ccc4c(c3)OCO4)ccc2O1	1.6	36.7	3.5	33.4
C[C@@H]1CN([C@@H](C)CO)C(=O)Cc2cc(NC(=O)NC3CCCCC3)ccc2O[C@H]1CN(C)Cc1ccc(Oc2ccccc2)cc1	0.1	-7.0	-0.3	71.1*
CC(C)c1cc(Br)ccc1OCCCN1C(=O)NC(C)(C)C1=O	7.4	x	-6.0	x
CC1(C)CC(=O)C2=C(C1)OC(c1ccc(O)cc1)C(C#N)=C2N (centres undefined)	3.1	-11.1	-11.7	81.1*
C/C=C/c1ccc2c(c1)O[C@H](CN(C)C(=O)c1ccncc1)[C@H](C)CN([C@H](C)CO)S2(=O)=O	-4.8	13.7	2.8	-12.5
COc1ccc(S(=O)(=O)Nc2ccc3c(c2)C(=O)N([C@@H](C)CO)C[C@@H](C)[C@H](CN(C)Cc2ccc(C(=O)Nc4ccccc4N)cc2)OCCCC[C@@H](C)O3)cc1	x	55.3*	-2.5	-16.8
O=C(NCc1nc2ccccc2[nH]1)C1=C[C@@H](c2ccc(Br)cc2)C[C@@H](OCCCCO)O1	-0.1	-83.9	-15.0	9.2
Cc1ccc(-c2ccc([C@@H]3[C@H](CO)N4CCCCN(S(=O)(=O)c5cccc(C)c5)C[C@@H]34)cc2)cc1	x	68.9*	0.3	5.1
SMILES	FN deposit inh	RAD52 anneal inh	RAD54 branch	PAX8 inh HTS
COC(=O)CNc1nc(C2CC2)nc2c1nnn2Cc1ccccc1Cl	x	x	-28.7	x
CCN(CC)C(=O)CSc1n[nH]c(=O)n1CCc1ccccc1	0.4	-0.3	3.2	11.8
COc1ccc(-c2nc3ccncc3[nH]2)cc1OC	30.1*	x	-4.4	x
CCC(=O)N1[C@@H]2c3ccc(-c4cccc(F)c4)c(=O)n3C[C@@H]2[C@@H](CO)[C@@H]1C(=O)OC	x	-4.3	-3.4	-5.1
Cc1cc(C(=O)NCC2CCCCC2)ccc1[N+](=O)[O-]	-3.9	0.8	-7.5	-51.8
O=C(C=P(c1ccccc1)(c1ccccc1)c1ccccc1)c1ccccc1-c1ccccc1C(=O)C=P(c1ccccc1)(c1ccccc1)c1ccccc1	8.0	-59.8	x	114.3*
CO[C@@H]1CN(C)C(=O)c2cc(NS(C)(=O)=O)ccc2OC[C@H](C)N(C(=O)c2ccc3c(c2)OCO3)C[C@H]1C	-2.5	-8.5	4.8	-20.4
O=C(NC1=C(NC2CCS(=O)(=O)C2)C(=O)c2ccccc2C1=O)c1ccccc1 (centres undefined)	4.9	-21.6	-3.7	95.6*
C[C@@H]1CCCCO[C@@H](CN(C)C(=O)Nc2cccc3ccccc23)[C@H](C)CN([C@@H](C)CO)C(=O)c2cc(N(C)C)ccc2O1	x	56.0*	-11.0	16.6
O=C(NCc1ccc(F)cc1)C1(c2cccs2)CCOCC1	2.6	3.8	4.0	122.9*
CC(C)N(C(=O)[C@H]1C[C@H](CC(=O)NC(C)(C)C)C(=O)N2CCc3c([nH]c4cc(CCC(=O)N(C)C)ccc34)[C@]12C)C(C)C	-13.4	-0.9	-13.8	-9.7
COc1ccc(C#Cc2ccc3c(c2)[C@@H]2[C@@H](CCN2S(=O)(=O)c2ccc(OC)cc2)[C@H](CO)N3C)cc1	10.0	-4.4	15.2	-3.1
O=C(Nc1ccccn1)c1ccc(C(=O)c2ccccc2)cc1	-10.3	-9.5	-1.2	-221.3
Cc1ccc(-c2nc(C)sc2CC(=O)OCC(=O)Nc2cccc([N+](=O)[O-])c2)cc1	3.5	-28.2	x	108.7*
Nc1ccc(-n2cc(-c3ccccc3)[nH]c2=S)cc1	0.4	4.4	-1.1	-61.6
CCOc1ccc(NCc2cccn2-c2nnc(N3CCC(C(=O)NCCCN4CCCCC4)CC3)s2)cc1	-1.6	23.6	8.5	-13.4
COc1ccccc1C#Cc1ccc([C@H]2[C@H](C#N)N(C(=O)C3CCCC3)[C@H]2CO)cc1	12.8	4.3	x	107.5*
Nc1ccc(C(=O)O)cc1	-1.5	-40.7	0.4	-9.4
Cn1nccc1C(=O)NC(=S)Nc1cc(Cl)cc(Cl)c1	-2.6	-11.9	4.9	-34.4
C[C@H](CO)N1C[C@H](C)[C@@H](CN(C)S(=O)(=O)c2ccc(F)cc2)Oc2cc(C#Cc3ccncc3)ccc2S1(=O)=O	x	-53.9	8.8	x
COc1ccc(CN(C)C(=O)c2ccc(Cl)c(S(=O)(=O)NCc3cccnc3)c2)cc1F	-11.3	3.9	-1.7	7.4
COc1cccc(-c2ccc3c(c2)[C@@H]2[C@@H](CCN2C(=O)NC2CCCCC2)[C@H](CO)N3C)c1	-6.7	24.1	x	85.9*
CCOc1ccc(S(=O)(=O)N(C)CC(=O)NCc2ccc3c(c2)OCO3)cc1	5.0	-8.9	4.5	15.4
